Values belong to the compound of their own block, whether it stands above or below them. Calls of active or inactive are those of the source. The calls are words filed in the database; no cut-off is given here.
Tests used:
[1] = target: T1, Inhibitor of nuclear factor kappa-B kinase subunit beta (Homo sapiens) (UniProt O14920); assay: Inhibition of IKKbeta (unknown origin) at 10 uM using IkappaBalpha-derived 5FAMGRHDSGLDSMK-NH2 as substrate preincubated for 10 mins followed by substrate addition measured after 2 hrs by IMAP based TR-FRET assay relative to control
T1 sequence (whole entry): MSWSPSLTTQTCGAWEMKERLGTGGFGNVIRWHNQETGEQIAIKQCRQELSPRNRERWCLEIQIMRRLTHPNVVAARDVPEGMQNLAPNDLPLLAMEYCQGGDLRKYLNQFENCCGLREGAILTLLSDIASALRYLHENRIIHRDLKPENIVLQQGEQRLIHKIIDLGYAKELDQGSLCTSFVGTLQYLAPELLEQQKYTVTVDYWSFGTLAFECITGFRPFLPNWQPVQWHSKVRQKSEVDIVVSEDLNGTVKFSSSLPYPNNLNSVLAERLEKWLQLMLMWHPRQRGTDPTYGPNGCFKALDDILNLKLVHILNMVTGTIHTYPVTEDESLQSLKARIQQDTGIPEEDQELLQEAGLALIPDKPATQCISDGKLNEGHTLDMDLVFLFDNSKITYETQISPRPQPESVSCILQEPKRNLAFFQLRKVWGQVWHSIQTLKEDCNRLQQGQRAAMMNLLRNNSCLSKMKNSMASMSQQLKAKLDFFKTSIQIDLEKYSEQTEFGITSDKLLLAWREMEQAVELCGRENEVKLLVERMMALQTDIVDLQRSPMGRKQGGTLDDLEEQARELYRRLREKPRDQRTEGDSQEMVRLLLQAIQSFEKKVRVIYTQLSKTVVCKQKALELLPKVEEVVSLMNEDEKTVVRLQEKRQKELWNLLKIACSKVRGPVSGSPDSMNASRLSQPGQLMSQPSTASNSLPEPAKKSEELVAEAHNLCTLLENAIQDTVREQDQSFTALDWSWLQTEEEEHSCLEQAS
In short: (§1)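 Recombinant IKK2 at 0.5 µg/mL in 10 mM Tris-HCl pH 7.2, 10 mM MgCl2, 0.05% NaN3, 1 mM DTT, 0.01% Tween-20. Compound preincubated with enzyme for 10 min, then 1 μM 5-FAM IκBα peptide and 3 μM ATP added; reaction at room temperature for 2 h. IMAP binding reagent (1:600) plus terbium donor (1:400) added 15 h before the TR-FRET read. Percent inhibition measured at 10 µM.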

[2] = target: T2, Inhibitor of nuclear factor kappa-B kinase subunit beta (Homo sapiens, UniProt O14920); assay: Inhibition of IKKbeta (unknown origin) using IkappaBalpha-derived 5FAMGRHDSGLDSMK-NH2 as substrate preincubated for 10 mins followed by substrate addition measured after 2 hrs by IMAP based TR-FRET assay; in short: as §1
T2 sequence (O14920 whole entry): T1 sequence (whole entry)

[3] = Cytotoxicity against LPS-treated mouse RAW264.7 cells assessed as decrease in cell viability after 24 hrs by MTT assay; format: cell-based; settings: LPS-treated RAW264.7 cells
In short: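 RAW 264.7 cells seeded at 1×10^5 cells/mL, grown overnight, then exposed to samples for 24 h, with or without 1 μg/ml LPS. MTT added from a 5 mg/mL PBS stock for 4 h at 37 °C. Formazan dissolved in DMSO and absorbance read at 540 nm. IC80 is the concentration lowering viability to 80% in the presence of LPS.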

RAW264.7 [4] = assay: Antiinflammatory activity against mouse RAW264.7 cells assessed as inhibition of LPS-induced PGE2 production incubated for 1 hr followed by LPS addition measured after 24 hrs by ELISA; format: functional, cell-based
In short: (§2)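 RAW 264.7 macrophages (DMEM, 10% FBS, penicillin/streptomycin, 37 °C, 5% CO2) plated at 2×10^5 cells/mL and left overnight. Compounds at 1.5, 3 and 6 μM, or NS-398 as positive control, given for 1 h, then LPS (10 ng/mL) for 24 h. PGE2 and TNF-α in diluted culture medium quantified by ELISA. IC50 is the concentration halving the produced mediator.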

[5] = target: T2, Inhibitor of nuclear factor kappa-B kinase subunit beta; assay: Inhibition of human IKKbeta using IKKtide as substrate after 20 mins by [gamma-33P]-ATP based radiometric assay
hERG (KCNH2) = hERG (KCNH2) (Homo sapiens, UniProt Q12809); assay: Inhibition of human ERG expressed in CHOK1 cells assessed as reduction in tail current at 100 uM and -80 holding potential after 100 to 200 secs by whole cell automated patch-clamp electrophysiology assay relative to control; format: ADME, cell-based; settings: CHO-K1 cells expressing human ERG
hERG (KCNH2), sequence (Q12809 whole entry, the tested form may be a part): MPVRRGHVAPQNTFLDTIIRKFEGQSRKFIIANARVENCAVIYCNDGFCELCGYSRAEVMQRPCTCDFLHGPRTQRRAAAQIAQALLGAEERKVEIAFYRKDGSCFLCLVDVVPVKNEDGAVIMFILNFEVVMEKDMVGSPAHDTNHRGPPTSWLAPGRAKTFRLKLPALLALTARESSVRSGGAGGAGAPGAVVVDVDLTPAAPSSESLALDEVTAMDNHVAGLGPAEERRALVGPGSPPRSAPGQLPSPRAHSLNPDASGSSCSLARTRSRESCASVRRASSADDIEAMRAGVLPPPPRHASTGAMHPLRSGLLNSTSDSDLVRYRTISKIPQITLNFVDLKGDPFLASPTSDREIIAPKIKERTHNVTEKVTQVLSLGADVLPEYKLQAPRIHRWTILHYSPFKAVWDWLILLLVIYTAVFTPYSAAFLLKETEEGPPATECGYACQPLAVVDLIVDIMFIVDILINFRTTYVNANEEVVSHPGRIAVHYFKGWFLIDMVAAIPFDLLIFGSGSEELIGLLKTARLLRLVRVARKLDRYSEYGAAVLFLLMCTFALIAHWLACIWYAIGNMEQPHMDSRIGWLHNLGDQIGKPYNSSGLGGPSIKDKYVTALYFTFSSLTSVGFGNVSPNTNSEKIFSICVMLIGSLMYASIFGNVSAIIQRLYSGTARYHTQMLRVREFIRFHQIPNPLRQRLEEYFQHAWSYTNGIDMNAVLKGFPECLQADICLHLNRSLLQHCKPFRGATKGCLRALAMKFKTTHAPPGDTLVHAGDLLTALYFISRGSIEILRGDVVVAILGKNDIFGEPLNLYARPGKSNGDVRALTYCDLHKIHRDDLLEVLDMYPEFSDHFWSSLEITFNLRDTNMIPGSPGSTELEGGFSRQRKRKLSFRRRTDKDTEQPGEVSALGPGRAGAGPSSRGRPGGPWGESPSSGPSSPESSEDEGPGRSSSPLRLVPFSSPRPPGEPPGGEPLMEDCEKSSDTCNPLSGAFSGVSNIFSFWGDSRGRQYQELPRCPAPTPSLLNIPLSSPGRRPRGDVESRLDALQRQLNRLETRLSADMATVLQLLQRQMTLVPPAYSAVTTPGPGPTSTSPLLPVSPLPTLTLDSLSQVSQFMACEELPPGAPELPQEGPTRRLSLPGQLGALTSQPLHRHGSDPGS
In short: (§3)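 CHO-K1 Tet-On hERG cells, with expression induced by doxycycline 5 μg/ml, recorded 20–32 h after induction. Whole-cell automated patch clamp used intracellular solution of 50 KCl, 60 KF, 10 NaCl, 2 MgCl2, 20 EGTA, 10 HEPES pH 7.2 (mM) and extracellular solution of 140 NaCl, 4 KCl, 2 CaCl2, 1 MgCl2, 5 glucose, 10 HEPES pH 7.4. Compound perfused for 100–200 s until tail-current block reached equilibrium. Percent inhibition taken at 100 μM.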

RAW264.7 [6] = assay: Antiinflammatory activity against mouse RAW264.7 cells assessed as inhibition of LPS-induced TNFalpha production incubated for 1 hr followed by LPS addition measured after 24 hrs by ELISA; format: functional, cell-based; in short: as §2
[7] = tested on: hERG (KCNH2) versus IKKbeta; assay: Safety index, ratio of compound IC50 for human ERG expressed in CHOK1 cells to IC50 for IKKbeta (unknown origin); format: toxicity, cell-based; settings: CHO-K1 cells expressing human ERG, read-out: Ratio IC50
In short: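 Safety index calculated as hERG IC50 divided by IKK-β IC50.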

[8] = target: Voltage-gated inwardly rectifying potassium channel KCNH2 (Homo sapiens, UniProt Q12809); assay: Inhibition of human ERG expressed in CHOK1 cells assessed as reduction in tail current at -80 holding potential after 100 to 200 secs by whole cell automated patch-clamp electrophysiology assay; format: ADME, cell-based; in short: as §3
Voltage-gated inwardly rectifying potassium channel KCNH2, sequence (Q12809 whole entry): as the sequence (Q12809 whole entry, the tested form may be a part) above

[9] = target: T2, Inhibitor of nuclear factor kappa-B kinase subunit beta; assay: Irreversible inhibition of IKKbeta (unknown origin) using IkappaBalpha-derived 5FAMGRHDSGLDSMK-NH2 as substrate measured after 40 mins
In short: (§4)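 Same IKK2 IMAP TR-FRET system (0.5 µg/mL enzyme, 1 μM peptide, 3 μM ATP, room temperature). Ten concentrations, 0.001–30 μM, with reactions run for 0, 20, 40 or 60 min instead of 2 h. Dose–response curves fitted at each time point. Kobs obtained from ln(% activity remaining) against time, then regressed nonlinearly against concentration.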

[10] = target: T2, Inhibitor of nuclear factor kappa-B kinase subunit beta; assay: Irreversible inhibition of IKKbeta (unknown origin) using IkappaBalpha-derived 5FAMGRHDSGLDSMK-NH2 as substrate measured after 60 mins; in short: as §4
[11] = target: T2, Inhibitor of nuclear factor kappa-B kinase subunit beta; assay: Irreversible inhibition of IKKbeta (unknown origin) using IkappaBalpha-derived 5FAMGRHDSGLDSMK-NH2 as substrate measured after 20 mins; in short: as §4
[12] = target: T1, Inhibitor of nuclear factor kappa-B kinase subunit beta (Homo sapiens); assay: Irreversible inhibition of IKKbeta (unknown origin) at 0.001 to 30 uM using IkappaBalpha-derived 5FAMGRHDSGLDSMK-NH2 as substrate measured up to 60 mins; in short: as §4
[13] = target: T2, Inhibitor of nuclear factor kappa-B kinase subunit beta; assay: Irreversible inhibition of IKKbeta (unknown origin) using IkappaBalpha-derived 5FAMGRHDSGLDSMK-NH2 as substrate measured immediately; in short: as §4

inhibition [1]: 2.7%
Compound: CS(=O)(=O)N1CCN(CCCCOc2ccc(N3C(=O)S/C(=C\c4ccc(Oc5ccc(F)cc5)cc4)C3=O)cc2)CC1

inhibition [1]: 1.7%
Compound: COCCN1CCN(CCCCOc2ccc(N3C(=O)S/C(=C\c4ccc(Oc5ccc(Cl)cc5)cc4)C3=O)cc2)CC1

inhibition [1]: 21.7%
Compound: O=C(C1CC1)N1CCN(CCCCOc2ccc(N3C(=O)S/C(=C\c4ccc(Oc5ccc([N+](=O)[O-])cc5)cc4)C3=O)cc2)CC1

inhibition [1]: 1.6%
Compound: COCCCN1CCN(CCCCOc2ccc(N3C(=O)S/C(=C\c4ccc(Oc5ccc(Cl)cc5)cc4)C3=O)cc2)CC1

inhibition [1]: 0.8%
Compound: CS(=O)(=O)N1CCN(CCCCOc2ccc(N3C(=O)S/C(=C\c4ccc(Oc5ccc(Cl)cc5)cc4)C3=O)cc2)CC1

inhibition [1]: 9.4%
Compound: COCCCN1CCN(CCCCOc2ccc(N3C(=O)S/C(=C\c4ccc(Oc5ccc([N+](=O)[O-])cc5)cc4)C3=O)cc2)CC1

inhibition [1]: 88.8% | IC50 [2]: 1400 nM
Compound: O=C1S/C(=C\c2ccc(Oc3ccc(F)cc3)cc2)C(=O)N1c1ccc(OCCCN2CCN(CC3CC3)CC2)cc1

inhibition [1]: 0.7%
Compound: COCCCN1CCN(CCCCOc2ccc(N3C(=O)S/C(=C\c4ccc(Oc5ccc(F)cc5)cc4)C3=O)cc2)CC1

inhibition [1]: 0%
Compound: CS(=O)(=O)N1CCN(CCCCOc2ccc(N3C(=O)S/C(=C\c4ccc(Oc5ccc([N+](=O)[O-])cc5)cc4)C3=O)cc2)CC1

inhibition [1]: 3.3%
Compound: CS(=O)(=O)N1CCN(CCCCOc2ccc(N3C(=O)S/C(=C\c4ccc(Oc5ccc(Br)cc5)cc4)C3=O)cc2)CC1

inhibition [1]: 92.1% | IC50 [2]: 900 nM | IC50 (RAW264.7 [4]): > 6000 nM
Compound: O=C1S/C(=C\c2ccc(N3CCOCC3)c(Cl)c2)C(=O)N1c1ccc(OCCCCCN2CCN(CC3CC3)CC2)cc1
IC80 at 24 h [3]: < 1500 nM | Activity (RAW264.7 [4]): Dose-dependent effect

IC50 [5]: 97400 nM
Compound: O=C1N/C(=N\c2ccc(O)cc2)S/C1=C\c1cc2ccccc2[nH]1

inhibition [1]: 0%
Compound: COCCN1CCN(CCCCOc2ccc(N3C(=O)S/C(=C\c4ccc(Oc5ccc(Br)cc5)cc4)C3=O)cc2)CC1

inhibition [1]: 17%
Compound: O=C(C1CC1)N1CCN(CCCCOc2ccc(N3C(=O)S/C(=C\c4ccc(Oc5ccc(Cl)cc5)cc4)C3=O)cc2)CC1

inhibition [1]: 0%
Compound: COCCCN1CCN(CCCCOc2ccc(N3C(=O)S/C(=C\c4ccc(Oc5ccc(Br)cc5)cc4)C3=O)cc2)CC1

inhibition [1]: 52.4% | IC50 [2]: 8600 nM
Compound: O=C(C1CC1)N1CCN(CCCCOc2ccc(N3C(=O)S/C(=C\c4ccc(Oc5ccc(Br)cc5)cc4)C3=O)cc2)CC1
inhibition at 100 µM (hERG (KCNH2)): 17.1%

inhibition [1]: 85.6% | IC50 (RAW264.7 [6]): 3410 nM | IC50 [2]: 1500 nM | IC50 (RAW264.7 [4]): > 6000 nM
Compound: O=C1S/C(=C\c2ccc(Oc3ccc([N+](=O)[O-])cc3)cc2)C(=O)N1c1ccc(OCCCCN2CCN(CC3CC3)CC2)cc1
inhibition at 100 µM (hERG (KCNH2)): 61.2% | IC80 at 24 h [3]: > 6000 nM | selectivity ratio [7]: 36.9 | Activity (RAW264.7 [4]): Dose-dependent effect | IC50 [8]: 55300 nM

inhibition [1]: 37.5%
Compound: O=C1S/C(=C\c2ccc(Oc3ccc(Cl)cc3)cc2)C(=O)N1c1ccc(OCCCCN2CCN(CC3CC3)CC2)cc1

inhibition [1]: 92.8% | IC50 [9]: 299 nM | IC50 [10]: 240 nM | IC50 (RAW264.7 [6]): 1670 nM | IC50 [11]: 340 nM | inhibition [12]: Active | IC50 [13]: 1100 nM | IC50 [2]: 400 nM | IC50 (RAW264.7 [4]): > 6000 nM
Compound: O=C1S/C(=C\c2ccc(Oc3ccc(F)cc3)cc2)C(=O)N1c1ccc(OCCCCCN2CCN(CC3CC3)CC2)cc1
IC80 at 24 h [3]: > 6000 nM | Activity (RAW264.7 [4]): Dose-dependent effect

IC50 [5]: 7800 nM
Compound: Nc1nc(N)nc(-c2ccc(Oc3ccccc3N)cc2)n1

inhibition [1]: 90.7% | IC50 [9]: 251 nM | IC50 [10]: 252 nM | IC50 (RAW264.7 [6]): > 6000 nM | IC50 [11]: 288 nM | inhibition [12]: Active | IC50 [13]: 372 nM | IC50 [2]: 700 nM
Compound: O=C1S/C(=C\c2ccc(N3CCOCC3)c(Cl)c2)C(=O)N1c1ccc(OCCCN2CCN(CC3CC3)CC2)cc1
IC80 at 24 h [3]: 2670 nM

inhibition [1]: 9.3%
Compound: COCCN1CCN(CCCCOc2ccc(N3C(=O)S/C(=C\c4ccc(Oc5ccc([N+](=O)[O-])cc5)cc4)C3=O)cc2)CC1

inhibition [1]: 1.6%
Compound: COCCN1CCN(CCCCOc2ccc(N3C(=O)S/C(=C\c4ccc(Oc5ccc(F)cc5)cc4)C3=O)cc2)CC1

inhibition [1]: 85.7% | IC50 [2]: 1700 nM
Compound: O=C1S/C(=C\c2ccc(Oc3ccc(F)cc3)cc2)C(=O)N1c1ccc(OCCCCN2CCN(CC3CC3)CC2)cc1
inhibition at 100 µM (hERG (KCNH2)): 99.5% | selectivity ratio [7]: 2 | IC50 [8]: 3400 nM

inhibition [1]: 21.2%
Compound: O=C(C1CC1)N1CCN(CCCCOc2ccc(N3C(=O)S/C(=C\c4ccc(Oc5ccc(F)cc5)cc4)C3=O)cc2)CC1

inhibition [1]: 60.8% | IC50 [2]: 7900 nM
Compound: O=C1S/C(=C\c2ccc(Oc3ccc(Br)cc3)cc2)C(=O)N1c1ccc(OCCCCN2CCN(CC3CC3)CC2)cc1
inhibition at 100 µM (hERG (KCNH2)): 66.5% | selectivity ratio [7]: 3.5 | IC50 [8]: 27500 nM

— ChEMBL document CHEMBL4270615, “Design, synthesis and biological evaluation of novel thiazolidinedione derivatives as irreversible allosteric IKK-β modulators” (Eur J Med Chem, 2018)
